Measured values pooled from the literature.
Protocols differ between the studies behind these lines.
Palmitoyl-protein thioesterase 1: Palmitoyl-protein thioesterase 1 (Homo sapiens, UniProt P50897)
Transmembrane protease serine 6: Transmembrane protease serine 6 (Homo sapiens, UniProt Q8IU80)

Compound | target | assay | conditions | endpoint | value
NC(=O)c1c(OCc2c(F)cc(Br)cc2F)nsc1NC(=O)NCCCCN1CCCC1 | Palmitoyl-protein thioesterase 1 | enzyme activity, inhibitor | 125 µM | inhibition | 8.63%
N=C(N)NCCC[C@H](NC(=O)[C@H](CCc1ccccc1)NC(=O)[C@H](Cc1cscn1)NC(=O)CCc1ccccc1)C(=O)c1nc2ccccc2s1 | Transmembrane protease serine 6 | enzyme activity, inhibitor | 0.1 µM | remaining activity | 2%
COc1cc(-c2cncc3c2CN(C)Cc2cc(N4CCNCC4)ccc2-3)cc(OC)c1OC | Epidermal growth factor receptor (EGFR, Homo sapiens, UniProt P00533, L858R) | enzyme activity, inhibitor | 1 µM | remaining activity | 36%
CNc1ncc2c(/C=C/C(=O)N3CCC(OC)CC3)nn(Cc3cccc(C(F)(F)F)c3)c2n1 | Epidermal growth factor receptor (EGFR, Homo sapiens, UniProt P00533) | enzyme activity, inhibitor, radiometric | 1 µM | remaining activity | 108%
C=CC(=O)N1CCC(COCC(=O)N2CCN(c3nc(-c4cnc(N)nc4C(F)F)nc(N4CCOC[C@@H]4C)n3)CC2)CC1 | Ribosomal protein S6 kinase alpha-2, C-terminal kinase domain (RPS6KA2, Homo sapiens, UniProt Q15349) | binding, competition with immobilised ligand | 1 µM | remaining binding | 90%
CC(C)[C@@H](CC(=O)N[C@@H](CCCNC(=N)N)C(=O)c1nc2ccccc2s1)NC(=O)[C@H](Cc1cscn1)NC(=O)CCc1ccccc1 | Transmembrane protease serine 6 | enzyme activity, inhibitor | 0.1 µM | remaining activity | 100%
CC(=O)O[C@@]12CO[C@@H]1C[C@H](O)[C@@]1(C)C(=O)[C@H](O)C3=C(C)[C@@H](OC(=O)[C@H](O)[C@@H](NC(=O)OC(C)(C)C)c4ccccc4)C[C@@](O)([C@@H](OC(=O)c4ccccc4)[C@H]21)C3(C)C | Palmitoyl-protein thioesterase 1 | enzyme activity, inhibitor | 125 µM | inhibition | 10.3%
Cc1cc([C@@H](C)Nc2ccccc2C(=O)O)c2nc(N3CCC(F)(F)CC3)c(C#N)c(=O)n2c1 | Serine/threonine-protein kinase B-raf (BRAF, Homo sapiens, UniProt P15056) | binding, competition with immobilised ligand | 10 µM | remaining binding | 74%
CC1CNC(=O)NC1=O (stereo not shown) | Palmitoyl-protein thioesterase 1 | enzyme activity, inhibitor | 125 µM | inhibition | -1.19%
CC[C@@H](C)[C@H](NC(=O)[C@H](Cc1cscn1)NC(=O)CCc1ccccc1)C(=O)N[C@@H](CCCNC(=N)N)C(=O)c1nc2ccccc2s1 | Transmembrane protease serine 6 | enzyme activity, inhibitor | 0.1 µM | remaining activity | 1%
